Compounds with a hit are over-represented: about 5.9% of the library has one in this group of screens.
T cruzi growth-1 – blocks T. cruzi growth in NIH3T3 culture. inhibition, % at 8.34 µM. T. cruzi beta-gal in NIH3T3, GalScreen luminescence, 90 h. 77,000 compounds, 5.9% hits. AID 624255;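 active = mean inhibition above about 93%, with at least 55% of replicates each passing it, limit read from the data, passing the limit was not always enough; inconclusive = only one of those two conditions holds; inactive = neither condition holds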
IDH1 mut inh – IDH1 R132H (human) inhibition; 70,000 compounds, 0.18% hits; O75874; IDH1 R132H reductase, diaphorase/resazurin fluorescence, 60 min; inhibition, % at 10 µM; in the data active = inhibition above about 34%; inconclusive = no clear call, values can overlap the other calls; inactive = below about 11%;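 note: 0% = DMSO and 100% = no enzyme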
Target sequence (O75874 whole entry R132H): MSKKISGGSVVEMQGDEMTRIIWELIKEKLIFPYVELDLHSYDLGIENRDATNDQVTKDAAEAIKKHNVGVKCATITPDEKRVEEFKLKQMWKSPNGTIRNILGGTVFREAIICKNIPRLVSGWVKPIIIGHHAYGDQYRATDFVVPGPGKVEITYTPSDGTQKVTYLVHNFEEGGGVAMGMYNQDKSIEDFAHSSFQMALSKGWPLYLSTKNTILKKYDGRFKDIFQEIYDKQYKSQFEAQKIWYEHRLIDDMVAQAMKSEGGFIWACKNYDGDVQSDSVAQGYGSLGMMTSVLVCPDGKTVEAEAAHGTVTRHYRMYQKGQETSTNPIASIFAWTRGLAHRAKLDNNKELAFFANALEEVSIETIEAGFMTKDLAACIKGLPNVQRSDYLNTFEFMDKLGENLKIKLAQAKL
Pf Dd2 growth – blocks growth of Plasmodium falciparum Dd2 parasites | 94,000 compounds, 2.3% hits | P. falciparum Dd2 growth, SYBR Green, 72 h; hits give low values | activity change, % at 10 µM; in the data active = activity change below about -80%; inconclusive = no clear call, values can overlap the other calls
KDM4C inh – inhibitors of human demethylase GASC-1 KDM4C; Q9H3R0; GST-KDM4C 2-372, H3K9me3 peptide, LANCE TR-FRET; inhibition, % at 12.5 µM; 96,000 compounds, 0.15% hits; AID 720574;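 active = mean replicate inhibition above about 25%, with at least 55% of replicates also reaching it, limit read from the data, passing the limit was not always enough; inconclusive = only one of those two conditions met; inactive = neither condition met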
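System: N-terminal GST-fused human GASC-1 (KDM4C) fragment, residues 2-372 / Amount: 10 nM GST-KDM4C in enzyme reaction / Also added: H3K9me3 peptide with Fe(II)/2OG / Times: 30 min demethylation and 1 h detection at room temperature / Signal: LANCE TR-FRET / Read-out basis: Fall in 671/618 emission ratio as inhibition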
T cruzi growth-2 – inhibitors of T. cruzi proliferation. shares compounds with T cruzi growth-1. T. cruzi beta-gal in NIH3T3, GalScreen luminescence, 90 h. inhibition, % at 8.35 µM. 5,600 compounds, 72% hits. AID 651739;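 active = mean replicate inhibition above about 95% and at least 55% of replicates individually reaching it, limit read from the data; inconclusive = only one of the two criteria is met; inactive = neither criterion is met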
T cruzi growth-3 – blocks T. cruzi growth in NIH3T3 host cells; shares compounds with T cruzi growth-1; T. cruzi beta-gal in NIH3T3, GalScreen luminescence, 90 h; inhibition, % at 2.09 µM; 5,600 compounds, 21% hits; AID 651740;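 active = mean inhibition above about 95%, with at least 55% of replicates also reaching it, limit read from the data; inconclusive = meets just one of the two conditions; inactive = meets neither condition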;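 note: plate controls were neutral control median for no effect and positive control median for full effect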
NIH3T3 tox – cytotoxicity in mouse NIH/3T3 fibroblasts. shares compounds with T cruzi growth-1. AID 651742. cytotoxicity (signal decrease), % at 8.35 µM. 5,600 compounds, 14% hits. NIH/3T3 viability, CellTiter-Glo ATP luminescence, 90 h;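 active = mean signal decrease across replicates above about 35% based on untreated-well scatter, with enough replicates individually passing, limit read from the data; inconclusive = no rule stated though some were filed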;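 note: 0% = median of neutral control wells and 100% = median of positive control wells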
NIH3T3 tox 2 – kills mouse NIH/3T3 fibroblasts; shares compounds with T cruzi growth-1; NIH/3T3 viability, CellTiter-Glo ATP luminescence, 90 h; inhibition, % at 24.9 µM; 5,600 compounds, 56% hits;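 active = mean loss of cell viability signal at or above a set limit, and enough replicates individually reaching it; inconclusive = meets only the mean limit or only the replicate share; inactive = meets neither condition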;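 note: 0% = median of neutral control wells and 100% = median of positive control wells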
The depositor's hits bear a star; ? = inconclusive; . = no result shown.

SMILES	T cruzi growth-1	IDH1 mut inh	Pf Dd2 growth	KDM4C inh	T cruzi growth-2	T cruzi growth-3	NIH3T3 tox	NIH3T3 tox 2
CC1(C)Cc2c(sc3nc(SCC(=O)c4ccc(Cl)cc4)nc(N)c23)CS1	.	0	.	.	.	.	.	.
C[C@@H]1CCCCO[C@H](CN(C)Cc2ccc(C(F)(F)F)cc2)[C@H](C)CN([C@@H](C)CO)C(=O)c2cc(NC(=O)Cc3ccccc3)ccc2O1	-25	.	-61	.	.	.	.	.
O=C(Oc1ccc2ccccc2c1)c1ccccc1S(=O)(=O)c1ccccc1[N+](=O)[O-]	.	1	.	.	.	.	.	.
CCCNC(=O)N1[C@H](CO)[C@@H](c2ccc(-c3cccc(OC)c3)cc2)[C@@H]1C#N	86	.	-21	-2	.	.	.	.
O=C(NCc1ccc(F)cc1)[C@@H]1[C@@H](CO)[C@@H]2Cn3c(cccc3=O)[C@H]1N2Cc1ccncc1	-7	.	1	-2	.	.	.	.
O=C(O)CCCCCCC(=O)NN=C1CCCCCCC1	.	0	.	.	.	.	.	.
C[C@@H]1CN([C@@H](C)CO)C(=O)c2cccc(NC(=O)Nc3ccc(C(F)(F)F)cc3)c2O[C@@H]1CN(C)Cc1ccc(Cl)c(Cl)c1	?	1	-29	7	108*	60	5	100*
N#Cc1cccc(-c2ccc([C@@H]3[C@@H](CO)N4CCCCN(Cc5ccccc5F)C[C@H]34)cc2)c1	58	.	-28	1	.	.	.	.
C[C@@H]1CN([C@H](C)CO)S(=O)(=O)c2ccc(C#Cc3cccnc3)cc2O[C@@H]1CN(C)C(=O)Nc1ccc2c(c1)OCO2	?	0	-63	0	77	62	18	40*
COc1cccc(NC(=O)Nc2ccc3c(c2)C(=O)N(C)C[C@H](OC)[C@@H](C)CN[C@H](C)CO3)c1	-9	0	7	-1	.	.	.	.
CCCN(C)C[C@H]1Oc2cc(C#Cc3cccc(F)c3)ccc2S(=O)(=O)N([C@@H](C)CO)C[C@H]1C	108*	-1	.	-1	102*	46	29	103*
COc1ccc(CN(C)C[C@H]2OCCCC[C@H](C)Oc3ccc(NS(=O)(=O)c4ccc(Cl)cc4)cc3C(=O)N([C@@H](C)CO)C[C@@H]2C)cc1	?	2	-41	-1	101*	37	6	104*
N#C[C@H]1[C@@H](c2ccc(C#Cc3cccc(F)c3)cc2)[C@H](CO)N1C(=O)C1CC1	98*	.	-22	-2	100*	100*	39*	95*
C[C@@H]1CN([C@H](C)CO)C(=O)c2cccc(N(C)C)c2O[C@H]1CN(C)Cc1ccc(C(F)(F)F)cc1	101*	.	-28	1	51	12	-3	103*
C[C@@H]1CN([C@@H](C)CO)C(=O)c2cc(C#CC3CCCC3)cnc2O[C@H]1CN(C)S(=O)(=O)c1cccc(F)c1	115*	0	-42	2	103*	92	27	86*
C[C@@H]1CCCCO[C@H](CN(C)C(=O)c2ccccc2)[C@H](C)CN([C@@H](C)CO)C(=O)c2cc(NC(=O)Nc3ccc(C(F)(F)F)cc3)ccc2O1	?	.	-61	0	101*	112*	20	48*
COc1cccc(S(=O)(=O)N(C)C[C@H]2Oc3ncc(C#CC(C)C)cc3C(=O)N([C@@H](C)CO)C[C@H]2C)c1	109*	0	-13	-1	82	70	23	49*
O=C(c1cccc(F)c1)N1CCCCN2[C@@H](CO)[C@@H](c3ccc(-c4ccncc4)cc3)[C@@H]2C1	82	.	8	-1	.	.	.	.
CCCC#Cc1ccc([C@@H]2[C@H]3CN(S(=O)(=O)c4ccccc4C)CCCCN3[C@H]2CO)cc1	111*	.	-51	2	96*	?	?	106*
O=S(=O)(c1ccccc1F)N1CCCCN2[C@H](CO)[C@@H](c3ccc(-c4ccncc4)cc3)[C@H]2C1	85	.	11	0	.	.	.	.
COC(=O)c1ccccc1NC(=O)c1cccc(NC(=O)COc2cc(C)c(Cl)c(C)c2)c1C	.	0	.	.	.	.	.	.
C[C@H]1CN([C@@H](C)CO)C(=O)c2cccc(NC(=O)Nc3ccccc3)c2O[C@@H]1CN(C)Cc1ccc(Oc2ccccc2)cc1	81	1	-40	.	.	.	.	.
COc1ccc(S(=O)(=O)Nc2ccc3c(c2)C(=O)N([C@H](C)CO)C[C@H](C)[C@H](CN(C)S(=O)(=O)c2cccs2)OCCCC[C@H](C)O3)cc1	?	.	-24	1	106*	81	30	16
Cc1ccc(S(=O)(=O)N(C)C[C@H]2Oc3c(NC(=O)CCCCCC(=O)Nc4ccccc4N)cccc3C(=O)N([C@H](C)CO)C[C@@H]2C)cc1	.	.	-65	3	.	.	.	.
O=C(C[C@@H]1CC[C@@H]2[C@H](COC[C@H](O)CN2C(=O)Nc2ccc(Cl)c(Cl)c2)O1)NCc1ccc(Cl)c(Cl)c1	107*	.	-4	-1	100*	74	43*	103*
SMILES	T cruzi growth-1	IDH1 mut inh	Pf Dd2 growth	KDM4C inh	T cruzi growth-2	T cruzi growth-3	NIH3T3 tox	NIH3T3 tox 2
C[C@H](CO)N1C[C@H](C)[C@@H](CN(C)C(=O)C2CCCCC2)Oc2ncc(/C=C/c3ccccc3)cc2C1=O	113*	0	-89*	-3	112*	68	-41	1
CS(=O)(=O)N(CC(=O)Nc1ccc2c(c1)OCCO2)c1cccc(F)c1	.	0	.	.	.	.	.	.
COc1cccc(S(=O)(=O)N(C)C[C@@H]2Oc3ncc(C#CCC(C)C)cc3C(=O)N([C@@H](C)CO)C[C@H]2C)c1	111*	.	-54	0	107*	85	-1	77*
COc1ccc(-c2ccc([C@H]3[C@@H](CO)N4CCCCN(S(=O)(=O)c5cccs5)C[C@@H]34)cc2)cc1	107*	.	2	-1	116*	89	23	10
O=C(CCC1COc2ccccc2O1)Nc1ncc(C(F)(F)F)cc1Cl (stereo not drawn)	.	2	.	.	.	.	.	.
COc1ccc2c3c([nH]c2c1)[C@H](CO)N(C(=O)Cc1ccccn1)CC31CCN(Cc2ccccn2)CC1	.	.	18	0	.	.	.	.
Cc1ccccc1S(=O)(=O)N1CCCCN2[C@@H](CO)[C@@H](c3ccc(-c4cccc(F)c4)cc3)[C@@H]2C1	55	.	-76	-5	.	.	.	.
COc1ccc(OCC(=O)Nc2cc(OC)c(Cl)cc2OC)cc1	.	0	.	.	.	.	.	.
